One assay concerns Escherichia coli. The experiment in a line: Antibacterial activity against Escherichia coli J53. Format: functional.
Assay [1] concerns the target DNA polymerase III PolC-type (Bacillus subtilis (strain 168), UniProt P13267). The experiment in a line: Binding affinity to Bacillus subtilis DNA polymerase3C. Put shortly:
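Homogeneous recombinant B. subtilis pol IIIC was assayed in 96-well format on activated calf thymus DNA. Apparent Ki values were determined in a truncated assay lacking the competitor dGTP.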

Assay [2] relates to Staphylococcus aureus. The experiment in a line: Antibacterial activity against methicillin resistant Staphylococcus aureus MRSA 1094. In kind it is functional.
In assay [3] the test system is Enterococcus faecium. The experiment in a line: Antibacterial activity against Enterococcus faecium 19434. Format: functional.
Assay [4] deals with Staphylococcus aureus. The experiment in a line: Antibacterial activity against Staphylococcus aureus 25293. In kind it is functional.
The test system of another assay is Bacillus subtilis. The experiment in a line: Antibacterial activity against Bacillus subtilis BD54. In kind it is functional.
For assay [5], the system named is Enterococcus faecium. The experiment in a line: Antibacterial activity against Vancomycin resistant Enterococcus faecium VRE 700802. Format: functional.
The test system of another assay is Enterococcus faecalis. The experiment in a line: Antibacterial activity against Enterococcus faecalis 29212. Format: functional.
For assay [6], the system named is Staphylococcus aureus. The experiment in a line: Antibacterial activity against Staphylococcus aureus smith. In kind it is functional.
Another assay has as its system Mus musculus. The experiment in a line: Effect on survival of mice after ip infection with Staphylococcus aureus Smith. In kind it is functional. In a few lines:
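Male Swiss-Webster mice (20–24 g) were given 10⁸ CFU of log-phase S. aureus Smith ip, grown in LB at 37 °C and washed in cold broth. A single iv tail-vein dose was given in DCP vehicle (10% DMA, 10% Cremophor EL in PBS, pH 9.5; 5 mL/kg) 15 min post-infection. Survival was scored at 72 h and ED50 derived.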

Assay [7] deals with DNA gyrase (Bacillus subtilis). The experiment in a line: Inhibition of Bacillus subtilis gyrase activity.

Values after ≈ are worked out from the molar mass of the structure shown.

The MIC is the lowest concentration that inhibits growth of the organism. Low values mean inhibition by little substance, high ones a need for much substance. The term Ki denotes the equilibrium dissociation constant of an inhibitor or competing ligand from its target. What is called ED50 is the midpoint of the dose-response relation. A lower ED50 goes with greater potency. As a reminder, the IC50 is the concentration needed to halve the response being measured. Read a low IC50 as greater potency in that assay.

Sequence of DNA polymerase III PolC-type (P13267 whole entry, the tested form may be a part): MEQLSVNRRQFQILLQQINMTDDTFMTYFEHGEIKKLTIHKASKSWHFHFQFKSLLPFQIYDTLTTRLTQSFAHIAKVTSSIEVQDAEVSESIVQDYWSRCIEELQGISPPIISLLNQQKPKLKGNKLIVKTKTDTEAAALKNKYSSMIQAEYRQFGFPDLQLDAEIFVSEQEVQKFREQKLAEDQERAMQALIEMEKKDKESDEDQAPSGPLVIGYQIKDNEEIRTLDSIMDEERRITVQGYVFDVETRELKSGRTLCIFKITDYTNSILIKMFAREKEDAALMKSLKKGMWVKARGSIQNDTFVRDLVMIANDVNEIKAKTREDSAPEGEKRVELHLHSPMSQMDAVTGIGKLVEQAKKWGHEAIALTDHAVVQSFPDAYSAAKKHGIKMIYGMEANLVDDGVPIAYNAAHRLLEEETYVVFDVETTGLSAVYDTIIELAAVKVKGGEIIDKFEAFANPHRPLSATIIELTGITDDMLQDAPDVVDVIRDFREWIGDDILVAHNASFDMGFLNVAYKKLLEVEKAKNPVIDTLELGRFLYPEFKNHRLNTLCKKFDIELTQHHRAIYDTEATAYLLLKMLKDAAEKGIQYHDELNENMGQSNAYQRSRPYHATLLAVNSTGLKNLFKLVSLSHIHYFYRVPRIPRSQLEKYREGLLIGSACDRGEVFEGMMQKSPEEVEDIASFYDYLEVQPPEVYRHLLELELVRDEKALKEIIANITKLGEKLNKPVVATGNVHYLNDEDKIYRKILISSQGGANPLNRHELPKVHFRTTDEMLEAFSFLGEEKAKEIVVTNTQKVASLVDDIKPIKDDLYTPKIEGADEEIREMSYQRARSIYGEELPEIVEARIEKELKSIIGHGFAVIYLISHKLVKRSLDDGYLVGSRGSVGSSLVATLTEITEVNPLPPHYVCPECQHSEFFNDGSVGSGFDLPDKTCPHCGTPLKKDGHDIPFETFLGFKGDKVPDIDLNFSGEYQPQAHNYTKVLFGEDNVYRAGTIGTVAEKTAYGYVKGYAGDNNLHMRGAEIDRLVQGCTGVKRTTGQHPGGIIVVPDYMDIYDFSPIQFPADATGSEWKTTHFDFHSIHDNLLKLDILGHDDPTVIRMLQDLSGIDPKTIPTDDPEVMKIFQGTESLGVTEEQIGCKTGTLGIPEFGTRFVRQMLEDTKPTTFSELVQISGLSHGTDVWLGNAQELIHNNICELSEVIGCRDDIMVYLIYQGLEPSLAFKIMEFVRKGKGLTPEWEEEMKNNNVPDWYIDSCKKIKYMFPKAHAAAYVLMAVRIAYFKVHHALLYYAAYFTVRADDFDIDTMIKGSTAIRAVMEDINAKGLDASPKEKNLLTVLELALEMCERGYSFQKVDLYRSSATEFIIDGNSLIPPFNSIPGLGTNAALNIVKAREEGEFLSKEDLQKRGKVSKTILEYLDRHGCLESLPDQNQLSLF

For `O=C(O)c1cn(C2CC2)c2cc(N3CCN(CCCCn4c(=O)cc(Nc5ccccc5)[nH]c4=O)CC3)c(F)cc2c1=O`, the MIC was above 40 µg/mL against Escherichia coli; above 40 µg/mL in the assay with Staphylococcus aureus [2]; above 40 µg/mL in the assay on Enterococcus faecium [3]; 2.5 µg/mL (≈ 4.25 µM) in the assay with Staphylococcus aureus [4]; 2.5 µg/mL (≈ 4.25 µM) against Bacillus subtilis; 40 µg/mL (≈ 68 µM) against Enterococcus faecium [5]. Moreover, the figures for the MIC in the assay with Enterococcus faecalis and against Staphylococcus aureus [6] were 10 µg/mL (≈ 17 µM) and 2.5 µg/mL (≈ 4.25 µM), respectively. In addition, in [1] (read-out: Ki), the inhibition constant (Ki) stood at 29000 nM.

On to `CCc1cc(Nc2cc(=O)n(CCCCN3CCN(c4c(F)cc5c(=O)c(C(=O)O)cn(C6CC6)c5c4Cl)CC3)c(=O)[nH]2)ccc1C`, for which the MIC against Escherichia coli came to 20 µg/mL (≈ 30.1 µM); against Staphylococcus aureus [2], 1.25 µg/mL (≈ 1.88 µM); against Enterococcus faecium [3] it was 1.25 µg/mL (≈ 1.88 µM); in the assay on Staphylococcus aureus [4], 0.313 µg/mL (≈ 0.471 µM); with Bacillus subtilis, 0.078 µg/mL (≈ 0.117 µM); with Enterococcus faecium [5], 0.625 µg/mL (≈ 0.94 µM). Moreover, the minimum inhibitory concentration (MIC) in the assay with Enterococcus faecalis was found to be 0.625 µg/mL (≈ 0.94 µM); with Staphylococcus aureus [6] it was 0.156 µg/mL (≈ 0.235 µM). The inhibitory constant (Ki) in assay [1] (read-out: Ki) came to 10 nM.

Consider `CCc1cc(Nc2cc(=O)n(CCCCCN3CCN(c4cc5c(cc4F)c(=O)c(C(=O)O)cn5C4CC4)CC3)c(=O)[nH]2)ccc1C`, for which the MIC was above 40 µg/mL against Escherichia coli; 2.5 µg/mL (≈ 3.88 µM) against Staphylococcus aureus [2]; 1.25 µg/mL (≈ 1.94 µM) in the assay with Enterococcus faecium [3]; 1.25 µg/mL (≈ 1.94 µM) in the assay on Staphylococcus aureus [4]; 0.313 µg/mL (≈ 0.485 µM) with Bacillus subtilis; 1.25 µg/mL (≈ 1.94 µM) in the assay on Enterococcus faecium [5]. In addition, the minimum inhibitory concentration (MIC) is 0.625 µg/mL (≈ 0.969 µM) against Enterococcus faecalis and 1.25 µg/mL (≈ 1.94 µM) against Staphylococcus aureus [6]. In addition, the Ki in assay [1] (read-out: Ki) worked out at 19 nM.

In the case of `CCc1cc(Nc2cc(=O)n(CCCCCN3CC4CCCN(c5cc6c(cc5F)c(=O)c(C(=O)O)cn6CC)C4C3)c(=O)[nH]2)ccc1C` (configuration not stated), the MIC against Escherichia coli is above 80 µg/mL; in the assay with Staphylococcus aureus [2] it was above 80 µg/mL; against Enterococcus faecium [3], 20 µg/mL (≈ 29.7 µM); with Staphylococcus aureus [4], 10 µg/mL (≈ 14.9 µM); with Bacillus subtilis it was 2.5 µg/mL (≈ 3.72 µM); against Enterococcus faecium [5], 5 µg/mL (≈ 7.43 µM). In addition, the values for the MIC in the assay on Enterococcus faecalis and against Staphylococcus aureus [6] were 10 µg/mL (≈ 14.9 µM) and 5 µg/mL (≈ 7.43 µM), respectively. Further, the Ki in assay [1] (read-out: Ki) was found to be 37 nM.

On to `CCc1cc(Nc2cc(=O)n(CCCCN3CCN(c4cc5c(cc4F)c(=O)c(C(=O)O)cn5CC)CC3)c(=O)[nH]2)ccc1C`, for which the minimal inhibitory concentration (MIC) is above 40 µg/mL with Escherichia coli; 2.5 µg/mL (≈ 4.04 µM) with Staphylococcus aureus [2]; 0.625 µg/mL (≈ 1.01 µM) with Enterococcus faecium [3]; 1.25 µg/mL (≈ 2.02 µM) against Staphylococcus aureus [4]; 0.313 µg/mL (≈ 0.506 µM) in the assay on Bacillus subtilis; 0.625 µg/mL (≈ 1.01 µM) in the assay with Enterococcus faecium [5]. For the same compound, the results for the minimum inhibitory concentration (MIC) with Enterococcus faecalis and against Staphylococcus aureus [6] were 0.625 µg/mL (≈ 1.01 µM) and 1.25 µg/mL (≈ 2.02 µM), respectively.

On to `CCc1cc(Nc2cc(=O)n(CCCCN3CCN(c4c(F)cc5c(=O)c(C(=O)O)cn(C6CC6)c5c4OC)CC3)c(=O)[nH]2)ccc1C`, for which the minimum inhibitory concentration (MIC) in the assay on Escherichia coli was above 40 µg/mL; with Staphylococcus aureus [2] it was 1.25 µg/mL (≈ 1.89 µM); in the assay with Enterococcus faecium [3] it was 1.25 µg/mL (≈ 1.89 µM); against Staphylococcus aureus [4], 0.625 µg/mL (≈ 0.946 µM); in the assay on Bacillus subtilis, 0.156 µg/mL (≈ 0.236 µM); against Enterococcus faecium [5] it was 0.625 µg/mL (≈ 0.946 µM). In addition, the MIC against Enterococcus faecalis was determined as 1.25 µg/mL (≈ 1.89 µM); with Staphylococcus aureus [6] it was 0.313 µg/mL (≈ 0.474 µM). Besides, the inhibitory constant (Ki) in [1] (read-out: Ki) came out at 14 nM. The median effective dose (ED50) in the assay with Mus musculus is 25 mg/kg.

As to `CCc1cc(Nc2cc(=O)n(CCCCN3CCN(c4nc5c(cc4F)c(=O)c(C(=O)O)cn5CC)CC3)c(=O)[nH]2)ccc1C`, the minimum inhibitory concentration (MIC) with Escherichia coli is above 40 µg/mL; in the assay with Staphylococcus aureus [2], 2.5 µg/mL (≈ 4.03 µM); with Enterococcus faecium [3] it was 1.25 µg/mL (≈ 2.02 µM); in the assay on Bacillus subtilis it was 0.313 µg/mL (≈ 0.505 µM); against Enterococcus faecium [5], 0.625 µg/mL (≈ 1.01 µM); with Enterococcus faecalis, 1.25 µg/mL (≈ 2.02 µM).

Turning to `CCc1cc(Nc2cc(=O)n(CCCCN3CCN(c4cc5c(cc4F)c(=O)c(C(=O)O)cn5C(C)(C)C)CC3)c(=O)[nH]2)ccc1C.Cl`, the MIC in the assay with Escherichia coli was above 40 µg/mL; in the assay on Staphylococcus aureus [2], 1.25 µg/mL; with Enterococcus faecium [3], 1.25 µg/mL; against Staphylococcus aureus [4], 0.625 µg/mL; with Bacillus subtilis, 0.313 µg/mL; in the assay with Enterococcus faecium [5], 1.25 µg/mL. Besides, the MIC in the assay on Enterococcus faecalis and against Staphylococcus aureus [6] was 0.625 µg/mL in each case. The Ki in assay [1] (read-out: Ki) came to 13 nM.

As for `O=C(O)c1cn(C2CC2)c2cc(N3CCNCC3)c(F)cc2c1=O` [CIPROFLOXACIN], the minimum inhibitory concentration (MIC) in the assay on Escherichia coli turned out to be 0.313 µg/mL (≈ 0.945 µM); against Staphylococcus aureus [2] it was 20 µg/mL (≈ 60.4 µM); in the assay with Staphylococcus aureus [4], 0.313 µg/mL (≈ 0.945 µM); against Enterococcus faecium [5], 80 µg/mL (≈ 241 µM). In addition, in assay [1], the inhibition constant Ki entry is “Not Active”. The compound further displayed a concentration for half-maximal inhibition (IC50) in [7] of 1.9 µg/mL (≈ 5.73 µM).

Consider `CC(=O)NC[C@H]1CN(c2ccc(N3CCOCC3)c(F)c2)C(=O)O1` [LINEZOLID], for which the MIC is above 80 µg/mL against Escherichia coli; 1.25 µg/mL (≈ 3.71 µM) against Staphylococcus aureus [2]; 2.5 µg/mL (≈ 7.41 µM) against Enterococcus faecium [3]; 1.25 µg/mL (≈ 3.71 µM) against Staphylococcus aureus [4]; 0.625 µg/mL (≈ 1.85 µM) in the assay with Bacillus subtilis; 1.25 µg/mL (≈ 3.71 µM) against Enterococcus faecium [5]. Also, the MIC in the assay on Enterococcus faecalis was 1.25 µg/mL (≈ 3.71 µM); against Staphylococcus aureus [6], 2.5 µg/mL (≈ 7.41 µM). Further, the Ki entry in [1] is “Not Active”.

The compound `CCn1cc(C(=O)O)c(=O)c2ccc(C)nc21` [NALIDIXIC ACID] came in with a 50% inhibitory concentration (IC50) in assay [7] of 34.6 µg/mL (≈ 149 µM).

Turning to `CCn1cc(C(=O)O)c(=O)c2cc(F)c(N3CCNCC3)cc21` [NORFLOXACIN], the MIC against Escherichia coli stood at 1.25 µg/mL (≈ 3.91 µM); against Staphylococcus aureus [2], 40 µg/mL (≈ 125 µM); in the assay on Enterococcus faecium [3] it was 10 µg/mL (≈ 31.3 µM); in the assay on Bacillus subtilis, 0.313 µg/mL (≈ 0.98 µM); with Enterococcus faecium [5], 80 µg/mL (≈ 251 µM); in the assay on Enterococcus faecalis, 2.5 µg/mL (≈ 7.83 µM). In addition, the inhibition constant Ki entry in [1] is given as “Not Active”.
